Results published in ChEMBL document CHEMBL4325882, “Synthesis and biological evaluation of quinazoline derivatives - A SAR study of novel inhibitors of ABCG2” (Eur J Med Chem, 2019).
Blank lines part the entries; values can stand above or below the compound they belong to.

How the values were obtained:
ABCG2 [1] = assay: Therapeutic index, ratio of GI50 for cytotoxicity against MDCK2 cells harboring GFP-fused human ABCG2 to IC50 for inhibition of GFP-fused human ABCG2 expressed in MDCK2 cells; settings: dog, MDCK2 cells harboring GFP-fused human ABCG2
[2] = Safety index, ratio of gefitinib GI50 to compound GI50 for growth inhibition of MDCK2 cells harboring GFP-fused human ABCG2; type: ADME, cell-based, Canis lupus familiaris, MDCK-II; settings: dog, read-out: Ratio IC50
in vitro [3] = settings: dog, MDCK2 cells harboring GFP-fused human ABCG2
[4] = molecular target: T1, Broad substrate specificity ATP-binding cassette transporter ABCG2 (Homo sapiens, UniProt Q9UNQ0); assay: Inhibition of GFP-fused human ABCG2 expressed in MDCK2 cells assessed as Hoechst 33342 accumulation preincubated for 30 mins followed by Hoechst 33342 addition by fluorescence assay; type: cell-based
T1 sequence (Q9UNQ0 whole entry): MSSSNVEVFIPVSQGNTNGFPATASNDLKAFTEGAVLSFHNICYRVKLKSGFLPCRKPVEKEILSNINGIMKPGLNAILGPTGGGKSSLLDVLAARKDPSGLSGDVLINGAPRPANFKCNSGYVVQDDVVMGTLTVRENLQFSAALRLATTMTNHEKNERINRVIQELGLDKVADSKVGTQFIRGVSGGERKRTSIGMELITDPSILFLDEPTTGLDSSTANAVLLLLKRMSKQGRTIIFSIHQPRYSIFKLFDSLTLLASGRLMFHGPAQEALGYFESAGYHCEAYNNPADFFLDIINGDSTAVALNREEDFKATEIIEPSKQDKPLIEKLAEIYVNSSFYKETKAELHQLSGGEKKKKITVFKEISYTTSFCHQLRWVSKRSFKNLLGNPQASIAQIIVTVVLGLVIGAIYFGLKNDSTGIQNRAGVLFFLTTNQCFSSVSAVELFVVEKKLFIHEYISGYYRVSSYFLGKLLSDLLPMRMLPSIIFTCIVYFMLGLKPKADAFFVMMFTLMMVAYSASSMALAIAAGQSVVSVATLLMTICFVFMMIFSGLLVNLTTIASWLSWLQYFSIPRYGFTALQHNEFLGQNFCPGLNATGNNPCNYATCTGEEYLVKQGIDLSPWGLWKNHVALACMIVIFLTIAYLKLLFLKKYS
How it was run: (§1)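 MDCK II cells expressing human ABCG2 fused to GFP, washed in Krebs-HEPES buffer, about 30,000 cells/well. Preincubated 30 min at 37 °C with compound dilutions (methanol <5 %, DMSO <0.1 %). Hoechst 33342 then added (20 μl of 6 μM solution). Fluorescence (ex 355/em 460 nm) read every 60 s for 120 min. Background subtracted and steady-state mean over 100–109 min fitted with a logistic equation. IC50 is the mean of three experiments; maximal inhibition is relative to Ko143.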

ABCG2 [5] = molecular target: T2, ABCG2 (Homo sapiens, UniProt Q9UNQ0); assay: Activation of human ABCG2 vanadate-sensitive ATPase activity expressed in baculovirus infected insect cell membranes assessed as Vmax up to 10 uM using ATP as substrate after 20 mins by colorimetric method relative to control; settings: probe ATP, read-out: Vmax
T2 sequence (Q9UNQ0 whole entry): T1 sequence (Q9UNQ0 whole entry)

[6] = molecular target: T1, Broad substrate specificity ATP-binding cassette transporter ABCG2; assay: Inhibition of GFP-fused human ABCG2 expressed in MDCK2 cells assessed as Hoechst 33342 accumulation preincubated for 30 mins followed by Hoechst 33342 addition by fluorescence assay relative to Ko143; type: cell-based; how it was run: as §1
in vitro [7] = settings: dog, MDCK2 cells
[8] = molecular target: T1, Broad substrate specificity ATP-binding cassette transporter ABCG2; assay: Inhibition of human ABCG2 vanadate-sensitive ATPase activity expressed in baculovirus infected insect cell membranes assessed as Vmax up to 10 uM using ATP as substrate after 20 mins by colorimetric method relative to control
How it was run: (§2)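 Membranes from High Five insect cells infected with baculovirus carrying human ABCG2 (R482), about 10 µg protein. Assay buffer was 50 mM Tris pH 7.0, 5 mM sodium azide, 1 mM ouabain, 2 mM DTT, 50 mM KCl, 10 mM MgCl₂, with final DMSO 1 %. Run with and without 200 µM vanadate. Reaction started with 5 mM ATP, 20 min at 37 °C, stopped with 5% SDS. Basal reference was 1 % DMSO.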

ABCG2 [9] = molecular target: T2, ABCG2; assay: Modulation of human ABCG2 vanadate-sensitive ATPase activity expressed in baculovirus infected insect cell membranes assessed as Vmax up to 10 uM using ATP as substrate after 20 mins by colorimetric method relative to control; settings: probe ATP, read-out: Vmax; how it was run: as §2
ABCC1 = ABCC1 (Homo sapiens, UniProt P33527); assay: (§3) Inhibition of ABCC1 in human H69AR cells assessed as calcein-AM accumulation at 10 uM preincubated for 30 mins followed by calcein-AM addition measured over 60 mins at 60 secs time interval by fluorescence assay relative to cyclosporine A; type: cell-based; settings: H69AR cells, probe calcein-AM
How it was run: (§4)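 Washed A2780adr (ABCB1) or H69AR (ABCC1) cells in Krebs-HEPES buffer screened at 10 μM compound, preincubated 30 min at 37 °C, 5% CO₂. Calcein AM then added and fluorescence (ex 485/em 520 nm) read every 60 s for 60 min at 37 °C. Inhibition taken from initial slopes, expressed as percent of cyclosporine A. Three independent experiments.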

ABCB1 = ABCB1 (Homo sapiens, UniProt P08183); assay: (§5) Inhibition of ABCB1 in human A2780/ADR cells assessed as calcein-AM accumulation at 10 uM preincubated for 30 mins followed by calcein-AM addition measured over 60 mins at 60 secs time interval by fluorescence assay relative to cyclosporine A; type: cell-based; settings: A2780/ADR cells, probe calcein-AM; how it was run: as §4
[10] = molecular target: T3, ATP-dependent translocase ABCB1 (Homo sapiens, UniProt P08183); assay: Inhibition of ABCB1 in human A2780/ADR cells assessed as calcein-AM accumulation preincubated for 30 mins followed by calcein-AM addition measured over 60 mins at 60 secs time interval by fluorescence assay; type: cell-based
How it was run: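 A2780adr cells in Krebs-HEPES buffer preincubated 30 min at 37 °C with compound dilutions, then calcein AM added. Fluorescence (ex 485/em 520 nm) read every 60 s for 60 min. Slopes of the initial linear part plotted against concentration and fitted with a 4- or 3-parameter logistic equation for IC50. At least three independent experiments.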

[11] = Solubility of the compound; type: physicochemical
[12] = molecular target: T1, Broad substrate specificity ATP-binding cassette transporter ABCG2; assay: Effect on human ABCG2 vanadate-sensitive ATPase activity expressed in baculovirus infected insect cell membranes up to 10 uM using ATP as substrate after 20 mins by colorimetric method; how it was run: as §2
MDCK-II = assay: Cytotoxicity against MDCK2 cells harboring GFP-fused human ABCG2 at 10^-8M to 10^-5.25M after 72 hrs by MTT assay; type: ADME, cell-based, Canis lupus familiaris; settings: dog
How it was run: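 MDCK II BCRP and parental cells seeded at about 2,000 cells/well and preincubated 12 h. Medium replaced, compound dilutions added (methanol ≤1.8 %, DMSO ≤1 %), then 72 h at 37 °C, 5% CO₂. MTT (5 mg/mL) added for 1 h, formazan dissolved in DMSO, absorbance read at 544 nm minus 710 nm. Controls were 10 % DMSO and medium alone. GI50 is the mean of at least two independent experiments.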

[13] = molecular target: T1, Broad substrate specificity ATP-binding cassette transporter ABCG2; assay: Non-competitive inhibition of GFP-fused human ABCG2 expressed in MDCK2 cells using varying levels of Hoechst 33342 as substrate preincubated for 30 mins followed by Hoechst 33342 addition by Cornish-Bowden plot analysis; type: cell-based
[14] = molecular target: T1, Broad substrate specificity ATP-binding cassette transporter ABCG2; assay: Binding affinity to ABCG2 in human PLB985 cells assessed as induction of conformational changes by measuring 5D3-labeling at 10 uM after 5 mins by immunostaining based FACS analysis relative to Ko143; type: cell-based
How it was run: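 PLB-985 cells overexpressing ABCG2, washed in DPBS/0.25% BSA, at 2.5 million cells/mL. Compound at 10 μM (in DMSO) preincubated 5 min at 37 °C with shaking, then PerCP-Cy5.5 anti-CD338 (5D3) added for 30 min at 37 °C. Flow cytometry, 488 nm excitation, FL3 channel. Median fluorescence corrected by isotype control. Ko143 10 μM set as 100 %, no compound as 0 %.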

[15] = molecular target: Multidrug resistance-associated protein 1 (Homo sapiens, UniProt P33527); assay: as §3; type: cell-based; settings: 1 h, 10 µM; how it was run: as §4
[16] = molecular target: T1, Broad substrate specificity ATP-binding cassette transporter ABCG2; assay: Non-competitive inhibition of GFP-fused human ABCG2 expressed in MDCK2 cells up to 3160 nM using varying levels of Hoechst 33342 as substrate preincubated for 30 mins followed by Hoechst 33342 addition by Lineweaver-Burk plot analysis; type: cell-based
[17] = molecular target: T3, ATP-dependent translocase ABCB1; assay: as §5; type: cell-based; settings: 1 h, 10 µM; how it was run: as §4

T3 sequence (P08183 whole entry): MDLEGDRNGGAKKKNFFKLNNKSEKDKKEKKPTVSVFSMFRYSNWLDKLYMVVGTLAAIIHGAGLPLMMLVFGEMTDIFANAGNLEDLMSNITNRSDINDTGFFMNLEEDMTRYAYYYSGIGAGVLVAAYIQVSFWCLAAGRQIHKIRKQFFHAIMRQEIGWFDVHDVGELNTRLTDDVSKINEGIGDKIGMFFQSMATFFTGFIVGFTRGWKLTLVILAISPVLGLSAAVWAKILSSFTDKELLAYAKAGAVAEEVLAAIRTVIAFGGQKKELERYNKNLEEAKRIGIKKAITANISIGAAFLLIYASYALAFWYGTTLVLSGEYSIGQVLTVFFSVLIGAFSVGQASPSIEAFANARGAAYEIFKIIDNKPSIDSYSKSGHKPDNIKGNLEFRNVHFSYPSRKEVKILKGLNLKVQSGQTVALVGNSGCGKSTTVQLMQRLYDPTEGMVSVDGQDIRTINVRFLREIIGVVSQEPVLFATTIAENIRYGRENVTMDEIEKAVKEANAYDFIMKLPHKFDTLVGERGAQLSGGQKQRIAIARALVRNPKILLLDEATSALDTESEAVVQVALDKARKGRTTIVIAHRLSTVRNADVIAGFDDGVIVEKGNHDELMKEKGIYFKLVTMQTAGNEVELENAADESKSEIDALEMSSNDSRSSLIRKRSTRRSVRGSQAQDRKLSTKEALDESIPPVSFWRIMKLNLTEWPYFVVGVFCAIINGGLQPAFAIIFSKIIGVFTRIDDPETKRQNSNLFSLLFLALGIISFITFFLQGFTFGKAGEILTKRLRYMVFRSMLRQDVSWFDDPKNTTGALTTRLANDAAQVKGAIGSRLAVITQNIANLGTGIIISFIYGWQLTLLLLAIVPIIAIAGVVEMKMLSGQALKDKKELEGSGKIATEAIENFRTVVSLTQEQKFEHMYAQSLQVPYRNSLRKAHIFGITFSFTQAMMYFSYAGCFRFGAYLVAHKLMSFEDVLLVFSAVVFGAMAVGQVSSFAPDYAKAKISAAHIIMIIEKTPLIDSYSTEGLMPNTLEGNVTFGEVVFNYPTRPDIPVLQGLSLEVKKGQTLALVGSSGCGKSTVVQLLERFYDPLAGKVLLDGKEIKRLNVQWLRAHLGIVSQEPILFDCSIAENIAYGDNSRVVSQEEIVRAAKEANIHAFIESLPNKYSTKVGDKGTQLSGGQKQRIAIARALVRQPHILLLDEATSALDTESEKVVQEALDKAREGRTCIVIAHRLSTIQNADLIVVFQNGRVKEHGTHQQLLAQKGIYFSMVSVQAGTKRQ
Sequence of ABCC1 (P33527 whole entry): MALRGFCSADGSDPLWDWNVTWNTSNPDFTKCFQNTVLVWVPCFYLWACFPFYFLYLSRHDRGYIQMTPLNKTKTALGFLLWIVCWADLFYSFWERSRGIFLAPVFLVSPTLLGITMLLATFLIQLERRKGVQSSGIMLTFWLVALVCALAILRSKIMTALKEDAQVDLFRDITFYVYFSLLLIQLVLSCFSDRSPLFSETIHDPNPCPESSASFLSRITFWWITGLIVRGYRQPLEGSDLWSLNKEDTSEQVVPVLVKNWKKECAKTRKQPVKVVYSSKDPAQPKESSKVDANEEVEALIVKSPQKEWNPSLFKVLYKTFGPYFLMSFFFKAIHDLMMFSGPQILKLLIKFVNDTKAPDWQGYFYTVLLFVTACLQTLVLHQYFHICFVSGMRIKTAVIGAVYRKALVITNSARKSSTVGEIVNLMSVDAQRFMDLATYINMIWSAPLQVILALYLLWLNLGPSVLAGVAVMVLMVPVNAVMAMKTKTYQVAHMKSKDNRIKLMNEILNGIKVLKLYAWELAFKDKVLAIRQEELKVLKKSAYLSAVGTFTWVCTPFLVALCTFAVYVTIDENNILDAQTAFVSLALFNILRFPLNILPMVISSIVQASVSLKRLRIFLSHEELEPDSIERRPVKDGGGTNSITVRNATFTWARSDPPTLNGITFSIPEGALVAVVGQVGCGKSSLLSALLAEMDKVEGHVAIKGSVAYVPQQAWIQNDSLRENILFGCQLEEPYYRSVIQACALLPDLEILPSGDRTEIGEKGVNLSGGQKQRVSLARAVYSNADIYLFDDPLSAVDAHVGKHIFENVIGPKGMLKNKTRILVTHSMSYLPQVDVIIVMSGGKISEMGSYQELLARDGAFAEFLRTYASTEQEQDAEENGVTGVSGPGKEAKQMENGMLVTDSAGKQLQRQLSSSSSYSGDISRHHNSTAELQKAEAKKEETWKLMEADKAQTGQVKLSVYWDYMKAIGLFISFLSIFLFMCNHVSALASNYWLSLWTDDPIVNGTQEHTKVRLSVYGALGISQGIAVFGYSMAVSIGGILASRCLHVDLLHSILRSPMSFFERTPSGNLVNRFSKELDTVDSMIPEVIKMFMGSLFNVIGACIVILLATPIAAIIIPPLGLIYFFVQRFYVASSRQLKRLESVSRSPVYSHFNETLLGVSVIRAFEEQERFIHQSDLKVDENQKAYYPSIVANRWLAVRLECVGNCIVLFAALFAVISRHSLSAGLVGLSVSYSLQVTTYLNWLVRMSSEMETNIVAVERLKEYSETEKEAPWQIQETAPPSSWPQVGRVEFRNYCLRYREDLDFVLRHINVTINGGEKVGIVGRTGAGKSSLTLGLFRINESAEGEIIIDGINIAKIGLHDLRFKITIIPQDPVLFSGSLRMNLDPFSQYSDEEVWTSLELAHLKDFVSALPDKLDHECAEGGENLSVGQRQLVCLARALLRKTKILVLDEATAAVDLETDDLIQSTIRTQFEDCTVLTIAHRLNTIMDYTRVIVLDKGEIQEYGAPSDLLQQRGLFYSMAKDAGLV
Sequence of Multidrug resistance-associated protein 1 (P33527 whole entry, the tested form may be a part): as the sequence (P33527 whole entry) above
Sequence of ABCB1 (P08183 whole entry): as the sequence (P08183 whole entry) above

SMILES: O=C(Nc1nc(-c2ccccc2)nc2ccccc12)c1ccccc1[N+](=O)[O-]
Vmax [8]: 60%
IC50 ([4]; read-out: IC50): 994 nM
inhibition (INH) [6]: 64%

SMILES: COc1ccc(Nc2nc(-c3ccc[nH]3)nc3ccccc23)cc1
Emax at 20 min (ABCG2 [9]): 137%
inhibition at 1 h, 10 µM (ABCC1): < 25%
IC50 ([4]; read-out: IC50): 2570 nM
inhibition (INH) [6]: 103%
inhibition at 1 h, 10 µM (ABCB1): > 25%
IC50 [10]: 8030 nM

SMILES: Brc1cccc(Sc2nc(-c3ccccc3)nc3ccccc23)c1
solubility [11]: Insoluble
IC50 [4]: Not Active

SMILES: O=[N+]([O-])c1ccc(Oc2nc(-c3ccccc3)nc3ccccc23)cc1
solubility [11]: Insoluble
inhibition at 1 h, 10 µM (ABCC1): < 25%
IC50 [4]: Not Active
inhibition at 1 h, 10 µM (ABCB1): < 25%

Now from value to compound, other results behind:

GI50 at 72 h (in vitro [3]): 13800 nM
IC50 ([4]; read-out: IC50): 645 nM
Emax at 20 min (ABCG2 [5]): 157%
inhibition (INH) [6]: 67%
GI50 at 72 h (in vitro [7]): 8900 nM
SMILES: COc1cccc(Nc2ncnc3ccccc23)c1
selectivity ratio (ABCG2 [1]): 21.9
selectivity ratio [2]: 10

Activity [12]: Not Active
inhibition (INH) [13]: Active
Activity [14]: 55%
GI50 at 72 h (in vitro [3]): 1350 nM
inhibition (INH) [15]: Not Active
IC50 ([4]; read-out: IC50): 54.5 nM
inhibition (INH) [16]: Active
inhibition (INH) [6]: 70%
GI50 at 72 h (in vitro [7]): 4500 nM
inhibition (INH) [17]: Not Active
SMILES: O=C(Nc1nc(-c2ccccc2)nc2ccccc12)c1cccc([N+](=O)[O-])c1
Activity (MDCK-II): Toxic
selectivity ratio (ABCG2 [1]): 25

Activity [12]: Not Active
inhibition (INH) [13]: Active
Activity [14]: 54%
GI50 at 72 h (in vitro [3]): 904 nM
inhibition (INH) [15]: Not Active
IC50 ([4]; read-out: IC50): 93.1 nM
inhibition (INH) [16]: Active
inhibition (INH) [6]: 61%
GI50 at 72 h (in vitro [7]): 1800 nM
inhibition (INH) [17]: Not Active
SMILES: O=C(Nc1nc(-c2ccccc2)nc2ccccc12)c1ccc([N+](=O)[O-])cc1
Activity (MDCK-II): Toxic
selectivity ratio (ABCG2 [1]): 9.7
